Test results taken from ChEMBL document CHEMBL4715736, “Identification of anticancer agents based on the thieno[2,3-b]pyridine and 1H-pyrazole molecular scaffolds” (2016).

Columns and labels:
Format in all cases: functional
[1] = system: HOP-62; assay: Growth inhibition of human HOP-62 cells assessed as cell growth at 0.01 uM incubated for 48 hrs by sulforhodamine B assay relative to control; conditions: read-out: Activity
[2] = system: NCI-H322M; assay: Growth inhibition of human NCI-H322M cells assessed as cell growth at 0.01 uM incubated for 48 hrs by sulforhodamine B assay relative to control; conditions: read-out: Activity
[3] = system: SK-MEL-5; assay: Growth inhibition of human SK-MEL-5 cells assessed as cell growth at 0.01 uM incubated for 48 hrs by sulforhodamine B assay relative to control; conditions: read-out: Activity
[4] = system: UACC-62; assay: Growth inhibition of human UACC-62 cells assessed as cell growth at 0.01 uM incubated for 48 hrs by sulforhodamine B assay relative to control; conditions: read-out: Activity
[5] = system: IGROV-1; assay: Growth inhibition of human IGROV-1 cells assessed as cell growth at 0.01 uM incubated for 48 hrs by sulforhodamine B assay relative to control; conditions: read-out: Activity
[6] = system: OVCAR-3; assay: Growth inhibition of human OVCAR-3 cells assessed as cell growth at 0.01 uM incubated for 48 hrs by sulforhodamine B assay relative to control; conditions: read-out: Activity
[7] = system: 786-0; assay: Growth inhibition of human 786-0 cells assessed as cell growth at 0.01 uM incubated for 48 hrs by sulforhodamine B assay relative to control; conditions: read-out: Activity
Summary of the method: (§1)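 NCI Developmental Therapeutics Program NCI60 panel. Compounds that were active in the 10 µM one-dose screen went on to dose–response testing. Growth at each concentration is expressed relative to untreated control (100%). GI50 (concentration giving 50% of maximal inhibition of proliferation) and TGI (concentration giving total growth inhibition) were derived from the curves.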

[8] = system: Hs-578T; assay: Growth inhibition of human Hs-578T cells assessed as cell growth at 0.01 uM incubated for 48 hrs by sulforhodamine B assay relative to control; conditions: read-out: Activity
[9] = system: NCI-H460; assay: Growth inhibition of human NCI-H460 cells assessed as cell growth at 0.1 uM incubated for 48 hrs by sulforhodamine B assay relative to control; conditions: read-out: Activity
[10] = system: SW-620; assay: Growth inhibition of human SW-620 cells assessed as cell growth at 0.1 uM incubated for 48 hrs by sulforhodamine B assay relative to control; conditions: read-out: Activity
[11] = system: SNB-75; assay: Growth inhibition of human SNB-75 cells assessed as cell growth at 0.1 uM incubated for 48 hrs by sulforhodamine B assay relative to control; conditions: read-out: Activity
[12] = system: UACC-257; assay: Growth inhibition of human UACC-257 cells assessed as cell growth at 0.1 uM incubated for 48 hrs by sulforhodamine B assay relative to control; conditions: read-out: Activity
[13] = system: ACHN; assay: Growth inhibition of human ACHN cells assessed as cell growth at 0.1 uM incubated for 48 hrs by sulforhodamine B assay relative to control; conditions: read-out: Activity
[14] = system: SN12C; assay: Growth inhibition of human SN12C cells assessed as cell growth at 0.1 uM incubated for 48 hrs by sulforhodamine B assay relative to control; conditions: read-out: Activity
[15] = system: MCF7; assay: Growth inhibition of human MCF7 cells assessed as cell growth at 0.1 uM incubated for 48 hrs by sulforhodamine B assay relative to control; conditions: read-out: Activity
[16] = system: NCI-H226; assay: Growth inhibition of human NCI-H226 cells assessed as cell growth at 1 uM incubated for 48 hrs by sulforhodamine B assay relative to control; conditions: read-out: Activity
[17] = system: NCI-H23; assay: Growth inhibition of human NCI-H23 cells assessed as cell growth at 1 uM incubated for 48 hrs by sulforhodamine B assay relative to control; conditions: read-out: Activity
[18] = system: HCC 2998; assay: Growth inhibition of human HCC 2998 cells assessed as cell growth at 1 uM incubated for 48 hrs by sulforhodamine B assay relative to control; conditions: read-out: Activity; summary of the method: as §1
[19] = system: SF-268; assay: Growth inhibition of human SF-268 cells assessed as cell growth at 1 uM incubated for 48 hrs by sulforhodamine B assay relative to control; conditions: read-out: Activity
[20] = system: 786-0; assay: Growth inhibition of human 786-0 cells assessed as cell growth at 1 uM incubated for 48 hrs by sulforhodamine B assay relative to control; conditions: read-out: Activity; summary of the method: as §1
[21] = system: DU-145; assay: Growth inhibition of human DU-145 cells assessed as cell growth at 1 uM incubated for 48 hrs by sulforhodamine B assay relative to control; conditions: read-out: Activity; summary of the method: as §1
[22] = system: Hs-578T; assay: Growth inhibition of human Hs-578T cells assessed as cell growth at 1 uM incubated for 48 hrs by sulforhodamine B assay relative to control; conditions: read-out: Activity
[23] = system: UACC-257; assay: Growth inhibition of human UACC-257 cells assessed as cell growth at 100 uM incubated for 48 hrs by sulforhodamine B assay relative to control; conditions: read-out: Activity
[24] = system: OVCAR-4; assay: Growth inhibition of human OVCAR-4 cells assessed as cell growth at 100 uM incubated for 48 hrs by sulforhodamine B assay relative to control; conditions: read-out: Activity
[25] = system: ACHN; assay: Growth inhibition of human ACHN cells assessed as cell growth at 100 uM incubated for 48 hrs by sulforhodamine B assay relative to control; conditions: read-out: Activity
[26] = system: RXF 393; assay: Growth inhibition of human RXF 393 cells assessed as cell growth at 100 uM incubated for 48 hrs by sulforhodamine B assay relative to control; conditions: read-out: Activity
[27] = system: UO-31; assay: Growth inhibition of human UO-31 cells assessed as cell growth at 100 uM incubated for 48 hrs by sulforhodamine B assay relative to control; conditions: read-out: Activity
[28] = system: PC-3; assay: Growth inhibition of human PC-3 cells assessed as cell growth at 100 uM incubated for 48 hrs by sulforhodamine B assay relative to control; conditions: read-out: Activity
[29] = system: MDA-MB-468; assay: Growth inhibition of human MDA-MB-468 cells assessed as cell growth at 100 uM incubated for 48 hrs by sulforhodamine B assay relative to control; conditions: read-out: Activity
[30] = system: K562; assay: Growth inhibition of human K562 cells incubated for 48 hrs by sulforhodamine B assay
Summary of the method: (§2)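 NCI60 panel at the NCI Developmental Therapeutics Program. Only compounds active in the 10 µM screen went to dose-response testing. GI50, the concentration giving 50% of maximal inhibition of proliferation, and TGI, the concentration giving total growth inhibition, were derived from the dose-response curves.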

[31] = system: HOP-62; assay: Growth inhibition of human HOP-62 cells incubated for 48 hrs by sulforhodamine B assay; summary of the method: as §2
[32] = system: SF-268; assay: Growth inhibition of human SF-268 cells incubated for 48 hrs by sulforhodamine B assay
Summary of the method: (§3)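 NCI DTP 60-line human tumour panel. Dose-response curves were run only for ligands active in the initial 10 µM screen. GI50 (concentration giving 50% of maximal inhibition of proliferation) and TGI (concentration giving total growth inhibition) were derived from these curves.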

[33] = system: Malme-3M; assay: Growth inhibition of human Malme-3M cells incubated for 48 hrs by sulforhodamine B assay; summary of the method: as §2
[34] = system: 786-0; assay: Growth inhibition of human 786-0 cells incubated for 48 hrs by sulforhodamine B assay; summary of the method: as §1
[35] = system: UO-31; assay: Growth inhibition of human UO-31 cells incubated for 48 hrs by sulforhodamine B assay; summary of the method: as §3
[36] = read-out: LC50 (the source's name)

COc1cccc(NC(=O)c2sc3nc4c(cc3c2N)CN(Cc2ccccc2)CC4)c1 was tested. Which growth at 0.01 µM [1] did it give?
The growth at 0.01 µM was 80%.

What about the growth at 0.01 µM [2] of the same molecule?
The growth at 0.01 µM was 101%.

And the growth at 0.01 µM [3]?
The growth at 0.01 µM was 99%.

And the growth at 0.01 µM [4]?
Its growth at 0.01 µM is 94%.

And the growth at 0.01 µM [5]?
The growth at 0.01 µM was 101%.

And the growth at 0.01 µM [6]?
Its growth at 0.01 µM is 107%.

What about the growth at 0.01 µM [7] of the same molecule?
The growth at 0.01 µM was 90%.

What about the growth at 0.01 µM [8] of the same molecule?
Its growth at 0.01 µM is 88%.

And the growth at 0.1 µM [9]?
Its growth at 0.1 µM is 101%.

What about the growth at 0.1 µM [10] of the same molecule?
Its growth at 0.1 µM is 99%.

And the growth at 0.1 µM [11]?
Its growth at 0.1 µM is 92%.

And the growth at 0.1 µM [12]?
The growth at 0.1 µM was 91%.

What about the growth at 0.1 µM [13] of the same molecule?
Its growth at 0.1 µM is 101%.

And the growth at 0.1 µM [14]?
Its growth at 0.1 µM is 93%.

And the growth at 0.1 µM [15]?
The growth at 0.1 µM was 87%.

And the growth at 1 µM [16]?
The growth at 1 µM was 81%.

And the growth at 1 µM [17]?
Its growth at 1 µM is 89%.

What about the growth at 1 µM [18] of the same molecule?
Its growth at 1 µM is 86%.

And the growth at 1 µM [19]?
The growth at 1 µM was 91%.

And the growth at 1 µM [20]?
Its growth at 1 µM is 85%.

And the growth at 1 µM [21]?
Its growth at 1 µM is 95%.

And the growth at 1 µM [22]?
Its growth at 1 µM is 72%.

What about the growth at 100 µM [23] of the same molecule?
Its growth at 100 µM is 21%.

And the growth at 100 µM [24]?
Its growth at 100 µM is -32%.

What about the growth at 100 µM [25] of the same molecule?
Its growth at 100 µM is -3%.

What about the growth at 100 µM [26] of the same molecule?
Its growth at 100 µM is -49%.

And the growth at 100 µM [27]?
Its growth at 100 µM is -23%.

And the growth at 100 µM [28]?
Its growth at 100 µM is -2%.

What about the growth at 100 µM [29] of the same molecule?
Its growth at 100 µM is -8%.

And the GI50 [30]?
Its GI50 is 0.53 µM.

And the LC50 (concentration killing 50% of cells) [30]?
Its LC50 (concentration killing 50% of cells) is over 100 µM.

What about the TGI [30] of the same molecule?
The TGI was over 100 µM.

What about the GI50 [31] of the same molecule?
The GI50 was 1.83 µM.

What about the LC50 [31] of the same molecule?
The LC50 was 41.1 µM.

And the TGI [31]?
Its TGI is 6.47 µM.

And the GI50 [32]?
Its GI50 is 3.66 µM.

What about the LC50 (concentration killing 50% of cells) [32] of the same molecule?
Its LC50 (concentration killing 50% of cells) is over 100 µM.

And the TGI [32]?
The TGI was 207 µM.

And the GI50 [33]?
Its GI50 is 1.43 µM.

What about the LC50 [33] of the same molecule?
The LC50 was over 100 µM.

What about the TGI [33] of the same molecule?
The TGI was 16.6 µM.

And the GI50 [34]?
The GI50 was 3.61 µM.

And the TGI [34]?
Its TGI is 20.8 µM.

And the CC50 [34, 36]?
Its CC50 is over 100 µM.

What about the GI50 [35] of the same molecule?
The GI50 was 3.27 µM.

And the TGI [35]?
Its TGI is 32.3 µM.

What about the CC50 [35, 36] of the same molecule?
The CC50 was over 100 µM.
